Rows were chosen to be rich in hits. Some 3.1% of all compounds tested hit in one or more screens of this group.
UHRF1 MBD2 ctr = blocks human UHRF1 binding to methylated DNA. UHRF1 binding to methylated oligo, TR-FRET. actives 0.75% (n = 370,000). inhibition, % at 4.4 µM. Q96T88. AID 687016; in the data active = inhibition above about 21%;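 also: UHRF1 SRA domain binding a hemimethylated CpG hairpin DNA probe; 0% = median of test compound wells and 100% = reference inhibitor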
MBD2 inh = MBD2-methylated oligo binding inhibition | Q9UBB5 | TR-FRET, MBD2 binding to methylated oligonucleotide | inhibition, % at 4.4 µM | actives 0.31% (n = 370,000); in the data active = inhibition above about 13%
CSN deneddyl inh = blocks human CSN-mediated cullin deneddylation. Q92905. Purified CSN, SCF-Nedd8-OG deneddylation, fluorescence polarization. inhibition, % at 12.5 µM. actives 0.38% (n = 360,000);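 active = pattern-corrected inhibition above about 35%, with an unprinted fluorescence ratio check between 0.5 and 1.5, limit read from the data, passing the limit was not always enough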;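 also: 0% = enzyme with substrate and 100% = substrate without enzyme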
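assay system = purified human Csn5 enzyme expressed in HEK293T cells | amount = 0.24 nM enzyme | buffer or medium = Tris/NaCl/DTT buffer, pH 7.5 | reagent = 10 nM SCFSkp2-Nedd8OG | compound = one concentration, 12.5 µM, 0.25% DMSO | times = 90 min reaction at room temperature | signal = FP | read-out basis = % inhibition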
LEDGF integ inh = blocks HIV-1 LEDGF/p75-dependent DNA integration; inhibition, % at 3.7 µM; TR-FRET IN-LEDGF/p75 DNA integration, Eu/Cy5; actives 0.64% (n = 370,000); AID 743269;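 active = inhibition above the screen-wide mean plus 3 SD, cut at about 13% in these data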;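 also: signal is the Cy5 over europium emission ratio at 671 and 618 nm; 0% = plate median of compound wells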
rCAG RNA binder = molecules binding r(CAG) RNA repeats | r(CAG) RNA repeat, TO-PRO-1 dye displacement fluorescence | actives 1.3% (n = 370,000) | inhibition, % at 3 µM;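 active = inhibition above the plate cutoff, the mean of all test compounds on that plate plus 3 SD, cut at about 35% in these data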;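 also: 0% = DMSO alone and 100% = 100 µM mitoxantrone as full dye displacement; higher means more dye released from RNA so lower well fluorescence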
ATG4B inhibitor = blocks human ATG4B protease cleavage of LC3 substrate; Q9Y4P1; ATG4B cleavage of LC3-PLA2, NBD-HPC fluorescence, 1 h; inhibition, % at 8.33 µM; actives 0.51% (n = 340,000); AID 504462; in the data active = inhibition above about 40%
Target sequence (Q9Y4P1 whole entry, looked up): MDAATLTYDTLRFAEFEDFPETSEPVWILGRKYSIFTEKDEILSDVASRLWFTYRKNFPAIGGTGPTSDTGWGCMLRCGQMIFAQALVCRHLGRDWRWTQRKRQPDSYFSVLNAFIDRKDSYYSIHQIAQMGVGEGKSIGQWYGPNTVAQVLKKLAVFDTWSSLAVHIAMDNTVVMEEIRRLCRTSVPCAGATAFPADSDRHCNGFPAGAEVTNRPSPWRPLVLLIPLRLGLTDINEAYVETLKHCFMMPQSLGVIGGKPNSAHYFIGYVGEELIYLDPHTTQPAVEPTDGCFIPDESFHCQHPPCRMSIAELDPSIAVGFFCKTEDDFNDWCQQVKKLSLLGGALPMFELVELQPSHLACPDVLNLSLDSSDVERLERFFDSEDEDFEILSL
ATG4B conf = ATG4B (human) inhibition, single-dose confirmed; shares compounds with ATG4B inhibitor; ATG4B protease fluorescent substrate cleavage assay; inhibition, % at 8.33 µM; actives 92% (n = 320); in the data active = inhibition above about 39%
PLA2 ctr = counter-screen for ATG4B inhibitors: human phospholipase A2 | shares compounds with ATG4B inhibitor | purified PLA2, NBD-C6-HPC fluorescence, 45 min | inhibition, % at 8.33 µM | actives 66% (n = 1,600); in the data active = inhibition above about 50%
Target sequence (P04054 whole entry, looked up): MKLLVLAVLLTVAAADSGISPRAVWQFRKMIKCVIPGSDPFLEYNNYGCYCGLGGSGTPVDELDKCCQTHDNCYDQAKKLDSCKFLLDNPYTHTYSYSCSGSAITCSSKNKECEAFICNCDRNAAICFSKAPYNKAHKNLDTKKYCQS
* hit, by the source's call.

For CCOC(=O)N1CCN(C(=O)C[C@H]2C[C@@]3(C(=O)OC)C(=C[C@H](COCc4ccccc4)O[C@@H]3C)N(Cc3ccco3)C2=O)CC1 the results were UHRF1 MBD2 ctr 1, MBD2 inh -3, LEDGF integ inh 8 and rCAG RNA binder 2.
N#C/C(=C\c1ccc(OCC(N)=O)cc1)c1ccccc1 was read as UHRF1 MBD2 ctr 0, MBD2 inh 3, CSN deneddyl inh -5, LEDGF integ inh -1, rCAG RNA binder 0, ATG4B inhibitor 45* and PLA2 ctr 53*.
`CCCCCCCCNC(=O)C1CSCCS(=O)(=O)N1Cc1ccccc1` (stereo unspecified) gave UHRF1 MBD2 ctr -1, MBD2 inh -4, LEDGF integ inh 6 and rCAG RNA binder -2.
Screening O=C(COC(=O)c1cc(Cl)ccc1[N+](=O)[O-])NCc1ccc(Cl)cc1Cl returned UHRF1 MBD2 ctr -2, MBD2 inh -1, CSN deneddyl inh 2, LEDGF integ inh 1, rCAG RNA binder -1, ATG4B inhibitor 52*, ATG4B conf 65* and PLA2 ctr 46.
For O=C(O)c1cccn2c(=O)c3ccccc3nc12 the results were UHRF1 MBD2 ctr 21*, MBD2 inh 11, CSN deneddyl inh 0, LEDGF integ inh -2, rCAG RNA binder 1 and ATG4B inhibitor -7.
`COC(=O)[C@]12C[C@H](CC(=O)N3CCOCC3)C(=O)N(CCc3ccc(OC)c(OC)c3)C1=C[C@H](C(C)C)O[C@@H]2C1CC1` gave UHRF1 MBD2 ctr -2, MBD2 inh -5, LEDGF integ inh 5 and rCAG RNA binder -2.
`COc1cccc(NC(=O)Nc2nc3ncccn3c2-c2ccc(F)c(F)c2)c1` gave UHRF1 MBD2 ctr 0, MBD2 inh 0, LEDGF integ inh 2 and rCAG RNA binder 3.
Cc1cccc(Oc2ccc(NC(=O)c3ccccc3C(=O)O)cc2)c1C was read as UHRF1 MBD2 ctr 1, MBD2 inh -3, CSN deneddyl inh 0, LEDGF integ inh 0, rCAG RNA binder 2, ATG4B inhibitor 69* and PLA2 ctr 70*.
CCn1c(O)c(/C=C2\C=Nc3ccccc32)sc1=Nc1ccccc1 was read as UHRF1 MBD2 ctr -1, MBD2 inh 4, CSN deneddyl inh 1, LEDGF integ inh 0, rCAG RNA binder 7, ATG4B inhibitor 43* and PLA2 ctr 29.
For COc1cccc(OC)c1NC(=O)OC1CCC12CCC(c1ccccc1)CC2 (stereo unspecified) the results were UHRF1 MBD2 ctr 0, MBD2 inh 3 and LEDGF integ inh -3.
For O=[N+]([O-])c1cccc(OCCCN2CCC(C(O)(c3ccccc3)c3ccccc3)CC2)c1 the results were UHRF1 MBD2 ctr -2, MBD2 inh 4, LEDGF integ inh -2 and rCAG RNA binder 5.
`O=S(=O)(Nc1nc2ccccc2nc1N1CCN(c2ccccc2F)CC1)c1ccc(Cl)cc1` gave UHRF1 MBD2 ctr 6, MBD2 inh 7, CSN deneddyl inh 3, LEDGF integ inh 7, rCAG RNA binder 7, ATG4B inhibitor 71* and PLA2 ctr 68*.
`Cc1cc(-c2n[nH]c(=S)n2/N=C/c2ccccc2[N+](=O)[O-])n[nH]1` gave UHRF1 MBD2 ctr 3, MBD2 inh -4, CSN deneddyl inh -1, LEDGF integ inh -1, rCAG RNA binder 2 and ATG4B inhibitor -8.
`C[C@@H]1CN([C@H](C)CO)S(=O)(=O)c2ccc(C#CC3CCCC3)cc2O[C@H]1CN(C)C(=O)Cc1ccccc1` gave UHRF1 MBD2 ctr 22*, MBD2 inh 10, CSN deneddyl inh -1, LEDGF integ inh 3 and rCAG RNA binder 4.
Cn1c(=O)cc(OCCCC(=O)Nc2cc(-c3cn[nH]c3)ccn2)c2ccccc21 was read as UHRF1 MBD2 ctr -2, MBD2 inh -5 and LEDGF integ inh 3.
`CC(=O)OC[C@H]1O[C@@H](n2ncc(=O)[nH]c2=O)[C@H](OC(C)=O)[C@@H]1OC(C)=O` gave CSN deneddyl inh -2 and ATG4B inhibitor 2.
`O=C(O)c1cc(-c2ccc(/C=C3\NC(=O)N(c4ccccc4)C3=O)o2)ccc1Cl` gave UHRF1 MBD2 ctr 16, MBD2 inh 5, CSN deneddyl inh 24, LEDGF integ inh 5, rCAG RNA binder 14 and ATG4B inhibitor 6.
CC(C)c1ccc(NC(=O)NCc2ccc(F)cc2)cc1 was read as UHRF1 MBD2 ctr 3, MBD2 inh -1, CSN deneddyl inh -7, LEDGF integ inh -3, rCAG RNA binder -2, ATG4B inhibitor 61* and PLA2 ctr 67*.
Screening O=c1[nH]c(NNC(=S)NCc2ccccc2)nc2c1C1(CCCCC1)Cc1ccccc1-2 returned UHRF1 MBD2 ctr -2, MBD2 inh 1, CSN deneddyl inh 2, LEDGF integ inh 2, rCAG RNA binder 18, ATG4B inhibitor 72* and PLA2 ctr 79*.
Screening CCc1ccc(OCC(=O)NC(=S)Nc2ccc(F)cc2)c(Br)c1 returned UHRF1 MBD2 ctr -3, MBD2 inh 5, CSN deneddyl inh 8, LEDGF integ inh -2, rCAG RNA binder 2 and ATG4B inhibitor -2.
`O=C(Cc1ccccc1)NC1CCCc2c1cnn2-c1ccc(F)cc1F` (stereo unspecified) gave UHRF1 MBD2 ctr 7, MBD2 inh -1 and LEDGF integ inh -6.
CCCCc1cn([C@@H](CCCCN)C(=O)N2CCNCC2)nn1 was read as UHRF1 MBD2 ctr 24*, MBD2 inh 6, CSN deneddyl inh -16, LEDGF integ inh 2, rCAG RNA binder -8 and ATG4B inhibitor -2.
For Cn1c(=O)c2[nH]c(NN=Cc3ccc(F)cc3)nc2n(C)c1=O the results were UHRF1 MBD2 ctr 1, MBD2 inh -10, CSN deneddyl inh -2, LEDGF integ inh -2, rCAG RNA binder 3 and ATG4B inhibitor -2.
For O=[N+]([O-])c1ccc(O)c(C=Nc2ccc3nc(-c4ccccc4)[nH]c3c2)c1 the results were UHRF1 MBD2 ctr 2, MBD2 inh -4, CSN deneddyl inh 0, LEDGF integ inh -1, rCAG RNA binder 11, ATG4B inhibitor 42* and PLA2 ctr 37.
CCCCCCCCCCCCCCCC[N+](C)(C)CCl was read as UHRF1 MBD2 ctr -1, MBD2 inh -9, CSN deneddyl inh 6, LEDGF integ inh 3, rCAG RNA binder 7, ATG4B inhibitor 56*, ATG4B conf 57* and PLA2 ctr 39.
